Calls of active or inactive are those of the source. No cut-off for these calls is given here.
Columns and labels:
[1] = biological target: Tyrosyl-DNA phosphodiesterase 1 (Homo sapiens, UniProt Q9NUW8); assay: Inhibition of recombinant Tdp1 (unknown origin) assessed as decrease in hydrolysis of phosphodiester linkage between tyrosine residue and the 3' end of 5'-[32P]-DNA after 15 mins by PAGE analysis
Summary of the method: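 The substrate was 5′-32P single-stranded oligo N14Y carrying a 3′-phosphotyrosine, at 1 nM, with 10 pM recombinant Tdp1. Products were run on 16% denaturing PAGE with phosphorimaging.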

[2] = biological target: T1, DNA topoisomerase 1 (Homo sapiens) (UniProt P11387); assay: Inhibition of recombinant Top1 (unknown origin) assessed as increase in [32P]-DNA breaks after 20 mins by PAGE analysis
T1 sequence (whole entry): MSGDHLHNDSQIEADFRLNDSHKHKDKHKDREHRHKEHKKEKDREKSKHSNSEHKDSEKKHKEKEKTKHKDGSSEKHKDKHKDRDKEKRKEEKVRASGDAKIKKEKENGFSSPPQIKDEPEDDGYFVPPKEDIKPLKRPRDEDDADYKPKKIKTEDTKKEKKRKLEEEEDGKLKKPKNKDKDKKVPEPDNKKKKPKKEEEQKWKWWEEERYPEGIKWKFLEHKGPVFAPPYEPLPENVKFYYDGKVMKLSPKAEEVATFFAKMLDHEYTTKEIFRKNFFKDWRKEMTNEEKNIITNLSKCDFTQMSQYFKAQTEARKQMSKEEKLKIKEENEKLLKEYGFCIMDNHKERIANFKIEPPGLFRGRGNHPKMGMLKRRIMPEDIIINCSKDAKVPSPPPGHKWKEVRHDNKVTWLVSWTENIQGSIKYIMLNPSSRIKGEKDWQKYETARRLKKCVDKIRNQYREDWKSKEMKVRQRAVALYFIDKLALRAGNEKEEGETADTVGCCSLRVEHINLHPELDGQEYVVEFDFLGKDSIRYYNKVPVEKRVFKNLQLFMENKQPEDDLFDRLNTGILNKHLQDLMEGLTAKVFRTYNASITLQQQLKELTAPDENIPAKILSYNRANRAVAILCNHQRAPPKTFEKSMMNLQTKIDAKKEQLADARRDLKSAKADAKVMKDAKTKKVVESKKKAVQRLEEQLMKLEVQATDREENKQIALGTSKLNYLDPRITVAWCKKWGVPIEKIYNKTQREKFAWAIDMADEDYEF
Summary of the method: (§1)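 The substrate was a 3′-32P 117-bp oligonucleotide holding Top1 cleavage sites, at about 2 nM, with recombinant Top1. Compounds were tested at 0.1, 1.0, 10 and 100 μM. Reactions were stopped with 0.5% SDS and run on 20% denaturing PAGE.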

UACC-62 = assay: Cytotoxicity against human UACC62 cells after 48 hrs by SRB assay; assay type: functional; conditions: for GI50: UACC-62, 48 h
Summary of the method: (§2)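 NCI-60 human cancer cell line screen. Five-concentration testing across 0.01 to 100 μM, done only for compounds selected from a one-concentration preliminary test. Read-out was GI50.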

OVCAR-3 = assay: Cytotoxicity against human OVCAR3 cells after 48 hrs by SRB assay; assay type: functional; conditions: for GI50: OVCAR-3, 48 h; summary of the method: as §2
MCF7 = assay: Cytotoxicity against human MCF7 cells after 48 hrs by SRB assay; assay type: functional; conditions: for GI50: MCF7, 48 h; summary of the method: as §2
PBMC = assay: Induction of DNA damage in human PBMC assessed as formation of gamma-H2AX foci at 100 to 1000 nM after 2 hrs by DAPI staining-based confocal microscopy; assay type: cell-based; conditions: 1 µM
Summary of the method: (§3)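 Freshly purified human PBMCs (from healthy donors) or CCRF-CEM leukemia cells were used at 2 mil/mL in RPMI 1640 with 10% FBS, penicillin and streptomycin. Cells were dosed at 100 nM and 1 μM for 2 h at 37 °C. They were then fixed in 2% paraformaldehyde, cytospun and blocked in 5% BSA. Staining used anti-γ-H2AX with an Alexa 488 secondary and DAPI, and foci were imaged by confocal microscopy.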

SN12C = assay: Cytotoxicity against human SN12C cells after 48 hrs by SRB assay; assay type: functional; summary of the method: as §2
[3] = biological target: T2, Tyrosyl-DNA phosphodiesterase 2 (Homo sapiens, UniProt O95551); assay: (§4) Inhibition of recombinant human Tdp2 assessed as decrease in alpha 32P-cordycepin-3'-labeled DNA breaks after 15 mins by PAGE analysis
T2 sequence (O95551 whole entry): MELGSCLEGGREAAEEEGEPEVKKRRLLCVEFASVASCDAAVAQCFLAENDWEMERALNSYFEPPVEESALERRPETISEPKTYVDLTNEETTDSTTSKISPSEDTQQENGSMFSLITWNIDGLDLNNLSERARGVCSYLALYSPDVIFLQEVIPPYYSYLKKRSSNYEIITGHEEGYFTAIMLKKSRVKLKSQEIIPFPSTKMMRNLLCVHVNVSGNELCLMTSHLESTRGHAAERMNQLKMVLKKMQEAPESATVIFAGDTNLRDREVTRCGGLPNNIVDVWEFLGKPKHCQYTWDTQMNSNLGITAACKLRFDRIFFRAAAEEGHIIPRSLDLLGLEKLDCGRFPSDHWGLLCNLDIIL
Summary of the method: (§5)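 The substrate was the 18-mer single-stranded TY18 oligo, α32P-cordycepin-3′-labeled, at 1 nM, with 25 pM recombinant human Tdp2. Products were run on 16% denaturing PAGE.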

[4] = biological target: T3, Tyrosyl-DNA phosphodiesterase 2 (Homo sapiens) (UniProt O95551); assay: as §4; summary of the method: as §5
T3 sequence (whole entry): T2 sequence (O95551 whole entry)

SF-539 = assay: Cytotoxicity against human SF539 cells after 48 hrs by SRB assay; assay type: functional; conditions: for GI50: SF-539, 48 h; summary of the method: as §2
HOP-62 = assay: Cytotoxicity against human HOP62 cells after 48 hrs by SRB assay; assay type: functional; conditions: for GI50: HOP-62, 48 h; summary of the method: as §2
CCRF-CEM = assay: Induction of DNA damage in human CCRF-CEM cells assessed as formation of gamma-H2AX foci at 100 to 1000 nM after 2 hrs by DAPI staining-based confocal microscopy; assay type: functional, cell-based; summary of the method: as §3
[5] = biological target: T1, DNA topoisomerase 1 (Homo sapiens); assay: Inhibition of recombinant Top1 (unknown origin) assessed as increase in [32P]-DNA breaks at 0.1 to 100 uM after 20 mins by PAGE analysis; summary of the method: as §1
[6] = biological target: T1, DNA topoisomerase 1 (Homo sapiens); assay: Poison activity at recombinant Top1 (unknown origin) assessed as inhibition of [32P]-DNA religation in drug-DNA-Top1 ternary complex at 0.1 to 10 uM after 20 mins by PAGE analysis; summary of the method: as §1
[7] = biological target: T1, DNA topoisomerase 1 (Homo sapiens); assay: Suppressor activity at recombinant Top1 (unknown origin) assessed as decrease in [32P]-DNA breaks at 100 uM after 20 mins by PAGE analysis; summary of the method: as §1
[8] = biological target: T1, DNA topoisomerase 1 (Homo sapiens); assay: Inhibition of recombinant Top1 (unknown origin) assessed as increase in [32P]-DNA breaks at 1 uM after 20 mins by PAGE analysis; summary of the method: as §1

Sequence of Tyrosyl-DNA phosphodiesterase 1 (Q9NUW8 whole entry): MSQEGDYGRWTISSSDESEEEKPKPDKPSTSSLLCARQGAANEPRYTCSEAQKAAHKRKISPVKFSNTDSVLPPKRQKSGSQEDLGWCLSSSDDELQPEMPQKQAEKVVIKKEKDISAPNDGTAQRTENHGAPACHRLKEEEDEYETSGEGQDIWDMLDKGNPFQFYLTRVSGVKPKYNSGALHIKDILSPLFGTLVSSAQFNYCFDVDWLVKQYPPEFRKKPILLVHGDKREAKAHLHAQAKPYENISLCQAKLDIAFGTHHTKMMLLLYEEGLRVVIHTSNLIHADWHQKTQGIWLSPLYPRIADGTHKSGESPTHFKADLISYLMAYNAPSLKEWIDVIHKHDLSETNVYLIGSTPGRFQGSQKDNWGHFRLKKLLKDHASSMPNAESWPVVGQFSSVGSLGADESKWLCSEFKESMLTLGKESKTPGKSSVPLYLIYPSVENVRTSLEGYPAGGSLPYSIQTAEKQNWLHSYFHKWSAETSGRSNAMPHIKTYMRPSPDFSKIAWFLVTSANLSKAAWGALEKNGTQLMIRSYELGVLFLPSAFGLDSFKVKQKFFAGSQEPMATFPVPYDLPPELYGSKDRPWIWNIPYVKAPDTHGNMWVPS

| SMILES | IC50 [1] | inhibition [1] | inhibition [2] | Activity (PBMC) | IC50 [3] | inhibition [4] | Activity (CCRF-CEM) | GI50 (UACC-62) | GI50 (MCF7) | GI50 (SF-539) | GI50 (HOP-62) | GI50 (OVCAR-3) | GI50 (SN12C) | inhibition [5] | also measured |
| --- | --- | --- | --- | --- | --- | --- | --- | --- | --- | --- | --- | --- | --- | --- | --- |
| COc1cnc2c(c1)C(=O)c1c-2n(CCCN2CCC(N)CC2)c(=O)c2cc([N+](=O)[O-])ccc12 | 1000 to 12000 nM | Dose-dependent effect | Active | Non-Toxic | 1000 to 12000 nM | Dose-dependent effect | Active | – | – | – | – | – | – | – | Activity (UACC-62): inactive; Activity (OVCAR-3): inactive; Activity (MCF7): inactive; Activity (SN12C): inactive; Activity (SF-539): inactive; Activity (HOP-62): inactive |
| CC[C@@]1(O)C(=O)OCc2c1cc1n(c2=O)Cc2cc3ccccc3nc2-1 [CAMPTOTHECIN] | – | – | – | Non-Toxic | – | – | Active | < 10 nM | 13 nM | < 10 nM | < 10 nM | – | – | – | – |
| COc1cnc2c(c1)C(=O)c1c-2n(CCCBr)c(=O)c2cc([N+](=O)[O-])ccc12 | 12000 to 37000 nM | Dose-dependent effect | Active | – | 37000 to 111000 nM | Dose-dependent effect | – | 82 nM | 46 nM | 279 nM | 58 nM | 248 nM | 269 nM | – | – |
| COc1cnc2c(c1)C(=O)c1c-2n(CCCNCCN2CCOCC2)c(=O)c2cc([N+](=O)[O-])ccc12 | 12000 to 37000 nM | Dose-dependent effect | – | – | 37000 to 111000 nM | Dose-dependent effect | – | 44 nM | 32 nM | 311 nM | 150 nM | 315 nM | 80 nM | Active | – |
| COc1cnc2c(c1)C(=O)c1c-2n(CCCN2CCCC2)c(=O)c2cc([N+](=O)[O-])ccc12 | 1000 to 12000 nM | Dose-dependent effect | Active | – | 37000 to 111000 nM | Dose-dependent effect | – | 15 nM | < 10 nM | 31 nM | < 10 nM | 59 nM | 36 nM | – | – |
| CNCCCn1c2c(c3ccc([N+](=O)[O-])cc3c1=O)C(=O)c1cc(OC)cnc1-2 | 1000 to 12000 nM | Dose-dependent effect | Active | – | 37000 to 111000 nM | Dose-dependent effect | – | 20 nM | 1060 nM | 51 nM | 30 nM | 174 nM | 46 nM | – | – |
| COc1cnc2c(c1)C(=O)c1c-2n(CCCNC2=NCCS2)c(=O)c2cc([N+](=O)[O-])ccc12 | 1000 to 12000 nM | Dose-dependent effect | – | Non-Toxic | 12000 to 37000 nM | Dose-dependent effect | Active | < 10 nM | < 10 nM | 36 nM | 14 nM | 137 nM | < 10 nM | Active | Activity [6]: Active; Activity [7]: Active |
| COc1cnc2c(c1)C(=O)c1c-2n(CCCNC(C)C)c(=O)c2cc([N+](=O)[O-])ccc12 | 12000 to 37000 nM | Dose-dependent effect | – | Non-Toxic | 37000 to 111000 nM | Dose-dependent effect | Active | 19 nM | 12 nM | 51 nM | 85 nM | 82 nM | 39 nM | Active | – |
| COc1cnc2c(c1)C(=O)c1c-2n(CCCN2CCN(CCO)CC2)c(=O)c2cc([N+](=O)[O-])ccc12 | > 111000 nM | Dose-dependent effect | Active | – | > 111000 nM | Dose-dependent effect | – | 1220 nM | 142 nM | 1700 nM | 2760 nM | 1460 nM | – | – | – |
| COc1cnc2c(c1)C(=O)c1c-2n(CCCN2CCNCC2)c(=O)c2cc([N+](=O)[O-])ccc12 | 12000 to 37000 nM | Dose-dependent effect | Active | – | 37000 to 111000 nM | Dose-dependent effect | – | 175 nM | 36 nM | 355 nM | 65 nM | 1190 nM | 230 nM | – | – |
| COc1cc2c3c(n(CCCNCCO)c(=O)c2cc1OC)-c1cc2c(cc1C3=O)OCO2 [LMP-744] | 12000 to 111000 nM | – | – | – | 1000 to 12000 nM | – | – | – | – | 40 nM | – | – | – | – | inhibition [8]: Active |
| CCNCCCn1c2c(c3ccc([N+](=O)[O-])cc3c1=O)C(=O)c1cc(OC)cnc1-2 | 1000 to 12000 nM | Dose-dependent effect | – | Non-Toxic | 37000 to 111000 nM | Dose-dependent effect | Active | 27 nM | 19 nM | 70 nM | 107 nM | 62 nM | 53 nM | Active | – |
| COc1cnc2c(c1)C(=O)c1c-2n(CCCN2CCN(C)CC2)c(=O)c2cc([N+](=O)[O-])ccc12 | 12000 to 37000 nM | Dose-dependent effect | Active | – | 12000 to 37000 nM | Dose-dependent effect | – | 183 nM | 16 nM | 191 nM | 81 nM | 171 nM | 214 nM | – | – |

Reference: ChEMBL document CHEMBL4007513, “Synthesis and Biological Evaluation of the First Triple Inhibitors of Human Topoisomerase 1, Tyrosyl-DNA Phosphodiesterase 1 (Tdp1), and Tyrosyl-DNA Phosphodiesterase 2 (Tdp2)” (J Med Chem, 2017)
